How the values were obtained:
[1] = Equilibrium constant (K3) of the compound.; format: ADME
Outline: (§1)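 Stepwise macroscopic protonation constants measured over pH 2.5–10, where each phosphate has one titratable proton. Observed NMR chemical shifts were treated as weighted averages of the shifts of the protonated and deprotonated species.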

[2] = Equilibrium constant (K1) of the compound.; format: ADME; outline: as §1
[3] = Equilibrium constant (K2) of the compound.; format: ADME; outline: as §1
[4] = molecular target: Inositol 1,4,5-trisphosphate-gated calcium channel ITPR3 (Bos taurus, UniProt Q8WN95); assay: Binding affinity against Inositol 1,4,5-trisphosphate receptor on bovine adrenal cortex microsomes.
Sequence of Inositol 1,4,5-trisphosphate-gated calcium channel ITPR3 (Q8WN95 whole entry): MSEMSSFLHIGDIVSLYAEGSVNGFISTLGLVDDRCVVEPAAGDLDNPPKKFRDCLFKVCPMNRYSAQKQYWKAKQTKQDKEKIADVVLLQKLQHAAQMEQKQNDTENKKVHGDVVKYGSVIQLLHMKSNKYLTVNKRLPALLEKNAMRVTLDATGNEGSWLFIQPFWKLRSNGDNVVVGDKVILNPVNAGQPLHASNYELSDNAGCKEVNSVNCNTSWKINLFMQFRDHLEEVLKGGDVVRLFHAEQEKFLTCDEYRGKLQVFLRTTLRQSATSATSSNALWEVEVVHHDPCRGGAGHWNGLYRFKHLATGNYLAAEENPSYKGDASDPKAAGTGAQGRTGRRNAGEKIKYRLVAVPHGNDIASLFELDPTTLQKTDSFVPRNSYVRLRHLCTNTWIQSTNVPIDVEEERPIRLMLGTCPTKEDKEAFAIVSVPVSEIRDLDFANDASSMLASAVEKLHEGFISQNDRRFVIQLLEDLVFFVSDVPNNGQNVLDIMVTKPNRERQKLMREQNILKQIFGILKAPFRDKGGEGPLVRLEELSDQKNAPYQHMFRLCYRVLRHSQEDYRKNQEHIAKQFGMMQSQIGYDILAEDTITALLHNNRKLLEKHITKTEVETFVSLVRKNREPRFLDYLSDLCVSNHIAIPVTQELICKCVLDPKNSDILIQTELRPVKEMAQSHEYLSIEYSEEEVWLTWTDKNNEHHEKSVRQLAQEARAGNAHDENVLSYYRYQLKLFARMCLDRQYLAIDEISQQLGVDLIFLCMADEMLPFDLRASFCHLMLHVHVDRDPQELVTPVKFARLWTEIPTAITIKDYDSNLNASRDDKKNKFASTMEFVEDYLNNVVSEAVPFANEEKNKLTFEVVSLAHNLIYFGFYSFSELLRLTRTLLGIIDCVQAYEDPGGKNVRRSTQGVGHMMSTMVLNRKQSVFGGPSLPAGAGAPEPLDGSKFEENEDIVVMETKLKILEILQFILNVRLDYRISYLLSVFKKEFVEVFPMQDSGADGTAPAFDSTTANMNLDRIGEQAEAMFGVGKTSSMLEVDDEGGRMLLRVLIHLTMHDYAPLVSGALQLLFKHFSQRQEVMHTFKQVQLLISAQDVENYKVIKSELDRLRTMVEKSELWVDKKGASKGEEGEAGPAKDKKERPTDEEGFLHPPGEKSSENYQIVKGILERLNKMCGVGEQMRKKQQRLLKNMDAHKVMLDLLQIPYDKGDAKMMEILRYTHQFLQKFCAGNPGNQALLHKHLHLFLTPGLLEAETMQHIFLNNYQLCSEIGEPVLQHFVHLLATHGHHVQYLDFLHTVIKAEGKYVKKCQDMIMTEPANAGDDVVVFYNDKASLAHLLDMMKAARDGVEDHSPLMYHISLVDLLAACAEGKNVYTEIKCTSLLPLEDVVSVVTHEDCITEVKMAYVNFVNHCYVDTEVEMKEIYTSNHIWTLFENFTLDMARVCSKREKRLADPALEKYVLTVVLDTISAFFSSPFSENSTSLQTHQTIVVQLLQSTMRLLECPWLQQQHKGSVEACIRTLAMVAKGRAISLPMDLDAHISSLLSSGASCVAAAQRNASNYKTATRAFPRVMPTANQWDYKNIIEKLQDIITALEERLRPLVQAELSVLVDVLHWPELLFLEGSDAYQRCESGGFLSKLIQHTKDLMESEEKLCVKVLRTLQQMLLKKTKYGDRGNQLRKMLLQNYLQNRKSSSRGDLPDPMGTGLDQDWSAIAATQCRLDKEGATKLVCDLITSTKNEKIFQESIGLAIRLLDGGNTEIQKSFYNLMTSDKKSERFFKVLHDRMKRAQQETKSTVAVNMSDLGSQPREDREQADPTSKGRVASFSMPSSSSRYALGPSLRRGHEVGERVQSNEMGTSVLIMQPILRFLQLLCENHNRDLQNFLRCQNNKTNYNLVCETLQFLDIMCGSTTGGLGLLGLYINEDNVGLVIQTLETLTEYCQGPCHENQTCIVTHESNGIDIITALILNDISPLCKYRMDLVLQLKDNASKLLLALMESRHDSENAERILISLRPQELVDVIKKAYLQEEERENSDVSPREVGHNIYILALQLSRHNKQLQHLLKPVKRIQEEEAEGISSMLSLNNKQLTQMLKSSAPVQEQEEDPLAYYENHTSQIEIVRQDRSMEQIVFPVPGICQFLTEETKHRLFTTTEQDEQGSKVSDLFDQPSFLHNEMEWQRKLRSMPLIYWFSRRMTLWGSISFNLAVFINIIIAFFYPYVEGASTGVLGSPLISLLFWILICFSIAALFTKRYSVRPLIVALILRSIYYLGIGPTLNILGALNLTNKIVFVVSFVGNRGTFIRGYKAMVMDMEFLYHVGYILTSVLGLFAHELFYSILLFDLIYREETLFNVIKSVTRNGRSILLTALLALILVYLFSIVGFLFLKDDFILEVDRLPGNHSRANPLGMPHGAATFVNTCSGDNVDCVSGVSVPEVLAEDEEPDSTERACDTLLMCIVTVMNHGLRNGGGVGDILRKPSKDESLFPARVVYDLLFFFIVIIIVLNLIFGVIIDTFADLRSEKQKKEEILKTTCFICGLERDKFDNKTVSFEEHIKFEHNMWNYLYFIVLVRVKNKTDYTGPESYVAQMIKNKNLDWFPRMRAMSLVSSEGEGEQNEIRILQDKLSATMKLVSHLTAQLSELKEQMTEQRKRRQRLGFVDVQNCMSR

[5] = Equilibrium constant (K4) of the compound.; format: ADME; outline: as §1

| Log K3 [1] | Log K1 [2] | Log K2 [3] | IC50 [4] [nM] | Log K4 [5] | SMILES |
| --- | --- | --- | --- | --- | --- |
| 5.4 | 8.01 | 6.39 | – | – | O=P(O)(O)O[C@@H]1[C@H](O)[C@H](O)[C@@H](OP(=O)(O)O)[C@H](OP(=O)(O)O)[C@@H]1O |
| 5.31 | 7.85 | 6.4 | – | – | O=P(O)(O)O[C@@H]1[C@H](O)[C@H](O)[C@@H](OP(=O)(O)O)[C@H](OP(=O)(O)O)[C@H]1O [INS(1,4,5)P3] |
| – | – | – | 3900 | – | O=P(O)(O)O[C@@H]1CC[C@@H](OP(=O)(O)O)[C@H](OP(=O)(O)O)C1 |
| 5.56 | 8.76 | 6.64 | 2000 | – | O=P(O)(O)O[C@@H]1[C@H](O)[C@H](O)[C@@H](OP(=O)(O)O)[C@H](OP(=O)(O)O)[C@H]1F |
| 5.58 | 10.69 | 7.35 | 5000 | 4.62 | N[C@@H]1[C@@H](OP(=O)(O)O)[C@H](OP(=O)(O)O)[C@@H](O)[C@@H](O)[C@H]1OP(=O)(O)O |
| 5.53 | 8.3 | 6.65 | 1000 | – | O=P(O)(O)O[C@@H]1[C@@H](O)[C@@H](O)[C@@H](OP(=O)(O)O)C[C@H]1OP(=O)(O)O |

— ChEMBL document CHEMBL1132480, “Synthesis, acid-base behavior, and binding properties of 6-modified myo-inositol 1,4,5-tris(phosphate)s” (J Med Chem, 1999)
